Measured values reported in ChEMBL document CHEMBL3758101, “Synthesis and biological evaluation of fluorinated 1,5-diarylpyrrole-3-alkoxyethyl ether derivatives as selective COX-2 inhibitors endowed with anti-inflammatory activity” (Eur J Med Chem, 2016).
Active and inactive are the calls of the source.

Tests used:
HaCaT = assay: Antiproliferative activity against human HaCaT cells at 50 uM after 24 hrs by BrdU incorporation assay; assay type: functional, cell-based
In short: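 HaCaT human keratinocytes were grown in high-glucose DMEM with 10% FBS and 2 mM L-glutamine at 37 °C and 5% CO2 to 80% confluency. Cells were treated 24 h with compound at 1, 10 or 50 µM (final DMSO ≤0.1%). Proliferation was read by BrdU incorporation as % of DMSO control; three experiments.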

[1] = target: T1, Prostaglandin G/H synthase 1 (Mus musculus, UniProt P22437); assay: Inhibition of COX-1 in mouse J774 cells assessed as reduction in PGE2 level using arachidonic acid as substrate preincubated for 15 mins followed by incubation with arachidonic acid for 30 mins by radio immunoassay; assay type: cell-based
T1 sequence (P22437 whole entry): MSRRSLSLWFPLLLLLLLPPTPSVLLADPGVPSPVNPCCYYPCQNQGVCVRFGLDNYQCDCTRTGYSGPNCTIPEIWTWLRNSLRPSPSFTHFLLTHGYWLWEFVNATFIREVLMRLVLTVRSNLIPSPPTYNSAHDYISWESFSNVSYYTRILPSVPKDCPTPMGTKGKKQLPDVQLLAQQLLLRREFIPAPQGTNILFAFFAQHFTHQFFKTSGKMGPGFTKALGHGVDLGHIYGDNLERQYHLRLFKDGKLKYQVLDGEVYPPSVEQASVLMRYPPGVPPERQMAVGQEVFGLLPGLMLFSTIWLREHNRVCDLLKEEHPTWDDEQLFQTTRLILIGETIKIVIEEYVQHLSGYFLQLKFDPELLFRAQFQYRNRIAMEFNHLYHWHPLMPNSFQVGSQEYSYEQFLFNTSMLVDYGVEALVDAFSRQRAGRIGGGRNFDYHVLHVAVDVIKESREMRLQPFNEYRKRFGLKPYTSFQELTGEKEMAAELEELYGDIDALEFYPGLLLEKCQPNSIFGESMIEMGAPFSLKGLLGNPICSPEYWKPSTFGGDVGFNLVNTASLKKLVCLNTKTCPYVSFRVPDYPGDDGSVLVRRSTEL
In short: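 Murine J774 macrophages (2.5 × 10^5 cells/mL) were adhered 2 h at 37 °C and given fresh medium. Cells were pretreated with compound at 100 µM for 15 min, then incubated 30 min at 37 °C with 15 µM arachidonic acid. Supernatant PGE2 was measured by RIA as % inhibition versus control; triplicate wells, three experiments, IC50 from a sigmoidal variable-slope fit.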

Rattus norvegicus [2] = assay: Antihyperalgesic activity in Sprague-Dawley rat model of carrageenan-induced inflammatory pain assessed as paw pressure threshold at 20 mg/kg, po administered 2 hrs post carrageenan challenge measured after 60 mins by paw pressure test (reference value: 35.4 +/- 3.6 g)
Mus musculus = assay: Antinociceptive activity in CD1 albino mouse model of acetic acid-induced visceral pain assessed as number of writhes at 10 mg/kg, po pretreated for 30 mins before acetic acid challenge measured after 5 mins (reference value: 30.5 +/- 1.7); assay type: functional
Rattus norvegicus [3] = assay: Antihyperalgesic effect in Sprague-Dawley rat model of monosodium iodoacetate-induced osteoarthritis assessed as withdrawal threshold at 3 mg/kg, ip administered 14 days post MIA challenge measured after 90 mins by paw pressure test (reference value: 37.8 +/- 3.1 g); assay type: functional
In short: (§1)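 Male Sprague–Dawley rats (200–250 g). MIA (2 mg/25 µL) was injected into the left tibiotarsal joint on day 0 under 2% isoflurane; controls received 25 µL saline. On day 14 compound or vehicle was given at time 0. Paw pressure threshold (g) was read with an analgesimeter using a blunt conical probe on the dorsal paw at 30, 60, 90 and 120 min. Mean ± s.e.m., 6 rats.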

Rattus norvegicus [4] = assay: Antihyperalgesic effect in Sprague-Dawley rat model of monosodium iodoacetate-induced osteoarthritis assessed as withdrawal threshold at 3 mg/kg, ip administered 14 days post MIA challenge measured after 120 mins by paw pressure test (reference value: 39.2 +/- 4 g); assay type: functional; in short: as §1
Rattus norvegicus [5] = assay: Antiinflammatory activity in Sprague-Dawley rat model of carrageenan-induced paw edema assessed as volume of paw edema at 20 mg/kg, po administered 2 hrs post carrageenan challenge measured after 60 mins by plethysmometry (reference value: 2.73 +/- 0.07 ml); assay type: functional
Rattus norvegicus [6] = assay: Antihyperalgesic effect in Sprague-Dawley rat model of monosodium iodoacetate-induced osteoarthritis assessed as withdrawal threshold at 10 mg/kg, ip administered 14 days post MIA challenge measured after 120 mins by paw pressure test (reference value: 39.2 +/- 4 g); assay type: functional; in short: as §1
Rattus norvegicus [7] = assay: Antihyperalgesic effect in Sprague-Dawley rat model of monosodium iodoacetate-induced osteoarthritis assessed as withdrawal threshold at 20 mg/kg, ip administered 14 days post MIA challenge measured after 120 mins by paw pressure test (reference value: 39.2 +/- 4 g); assay type: functional; in short: as §1
[8] = target: T2, Prostaglandin G/H synthase 2 (Mus musculus, UniProt Q05769); assay: Inhibition of COX-2 in mouse J774 cells assessed as reduction in LPS-induced PGE2 level incubated for 24 hrs by radio immunoassay; assay type: cell-based
T2 sequence (Q05769 whole entry): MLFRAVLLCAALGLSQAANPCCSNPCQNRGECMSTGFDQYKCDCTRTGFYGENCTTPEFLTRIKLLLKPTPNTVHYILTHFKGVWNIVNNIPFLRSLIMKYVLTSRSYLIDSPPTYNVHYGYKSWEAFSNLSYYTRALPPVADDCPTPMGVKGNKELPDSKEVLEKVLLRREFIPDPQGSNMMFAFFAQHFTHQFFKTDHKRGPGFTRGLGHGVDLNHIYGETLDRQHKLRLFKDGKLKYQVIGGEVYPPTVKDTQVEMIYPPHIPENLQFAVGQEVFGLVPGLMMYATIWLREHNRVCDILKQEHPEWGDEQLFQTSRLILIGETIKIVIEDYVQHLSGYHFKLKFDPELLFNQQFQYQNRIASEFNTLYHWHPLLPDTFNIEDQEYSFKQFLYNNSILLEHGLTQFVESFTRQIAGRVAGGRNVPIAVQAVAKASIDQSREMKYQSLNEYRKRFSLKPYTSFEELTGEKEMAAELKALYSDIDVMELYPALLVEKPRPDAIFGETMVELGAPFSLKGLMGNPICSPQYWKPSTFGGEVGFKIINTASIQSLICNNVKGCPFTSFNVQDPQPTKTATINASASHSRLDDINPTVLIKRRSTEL
In short: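 Murine J774 macrophages were stimulated for 24 h with E. coli LPS (10 µg/mL) to induce COX-2, with or without compound (0.001–10 µM). Supernatant PGE2 was measured by RIA as % inhibition of production versus control; triplicate wells, mean of three experiments, IC50 from a sigmoidal variable-slope fit.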

Rattus norvegicus [9] = assay: Antiinflammatory activity in Sprague-Dawley rat model of carrageenan-induced […] at 10 mg/kg, po administered 2 hrs post carrageenan challenge measured after 30 mins by […] (reference value: 34.1 +/- 2.3 ml); assay type: functional
Rattus norvegicus [10] = assay: Antihyperalgesic effect in Sprague-Dawley rat model of monosodium iodoacetate-induced osteoarthritis assessed as withdrawal threshold at 10 mg/kg, ip administered 14 days post MIA challenge measured after 60 mins by paw pressure test (reference value: 36.1 +/- 3.5 g); assay type: functional; in short: as §1

IC50 [1]: > 100000 nM
IC50 [8]: 7 nM
SMILES: Cc1c(CCOCCCF)cc(-c2ccc(S(C)(=O)=O)cc2)n1-c1ccc(F)cc1
Activity (HaCaT): Active
Activity (Rattus norvegicus [2]): 56.3 g
Activity (Mus musculus): 11.4
Activity (Rattus norvegicus [3]): 42.4 g
Activity (Rattus norvegicus [4]): 39 g
Activity (Rattus norvegicus [5]): 2.06 mL
Activity (Rattus norvegicus [6]): 40.6 g
Activity (Rattus norvegicus [7]): 37.1 g
Activity (Rattus norvegicus [9]): 51.7 g
Activity (Rattus norvegicus [10]): 51.8 g
